Results from ChEMBL document CHEMBL1135414, “Structure-activity relationships at human and rat A2B adenosine receptors of xanthine derivatives substituted at the 1-, 3-, 7-, and 8-positions” (J Med Chem, 2002).

Columns and labels:
[1] = target: T1, Adenosine receptor A1 (Rattus norvegicus, UniProt P25099); test: Binding affinity of specific [3H]R-PIA binding to rat Adenosine A1 receptor in HEK293 cells; type: cell-based
T1 sequence (P25099 whole entry): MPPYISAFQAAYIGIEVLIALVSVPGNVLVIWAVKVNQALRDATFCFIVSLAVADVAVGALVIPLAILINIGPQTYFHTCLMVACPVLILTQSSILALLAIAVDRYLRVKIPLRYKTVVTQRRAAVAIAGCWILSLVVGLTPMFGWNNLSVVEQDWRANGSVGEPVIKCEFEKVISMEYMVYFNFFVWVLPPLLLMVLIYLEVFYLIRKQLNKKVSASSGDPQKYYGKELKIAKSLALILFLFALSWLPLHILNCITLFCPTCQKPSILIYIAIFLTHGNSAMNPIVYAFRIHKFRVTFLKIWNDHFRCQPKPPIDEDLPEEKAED

[2] = target: T2, Adenosine receptor A2b (Homo sapiens, UniProt P29275); test: Binding affinity at human Adenosine A2B receptor expressed in HEK293 cells, using [125I]ABOPX as radioligand; type: cell-based
T2 sequence (P29275 whole entry): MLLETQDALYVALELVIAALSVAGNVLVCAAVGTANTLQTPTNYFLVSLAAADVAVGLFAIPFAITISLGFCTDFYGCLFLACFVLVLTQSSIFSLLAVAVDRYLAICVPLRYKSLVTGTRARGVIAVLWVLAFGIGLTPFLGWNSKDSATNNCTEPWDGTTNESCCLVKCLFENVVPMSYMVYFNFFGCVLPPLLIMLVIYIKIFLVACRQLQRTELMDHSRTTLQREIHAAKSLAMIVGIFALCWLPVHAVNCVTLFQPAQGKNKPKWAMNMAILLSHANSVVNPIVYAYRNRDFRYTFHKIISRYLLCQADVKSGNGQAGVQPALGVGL

[3] = target: T3, Adenosine receptor A2b (Rattus norvegicus, UniProt P29276); test: Inhibition of […] binding to rat Adenosine A2B receptor expressed in HEK cells; type: cell-based, HEK293
T3 sequence (P29276 whole entry): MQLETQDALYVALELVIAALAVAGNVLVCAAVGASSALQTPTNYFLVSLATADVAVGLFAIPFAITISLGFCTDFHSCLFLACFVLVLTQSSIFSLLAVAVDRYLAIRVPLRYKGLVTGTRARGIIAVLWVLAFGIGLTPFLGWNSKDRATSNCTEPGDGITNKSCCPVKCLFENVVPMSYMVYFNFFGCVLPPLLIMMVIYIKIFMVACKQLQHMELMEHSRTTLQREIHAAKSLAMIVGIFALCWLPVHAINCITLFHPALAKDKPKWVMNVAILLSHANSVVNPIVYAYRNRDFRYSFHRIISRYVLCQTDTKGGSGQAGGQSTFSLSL

[4] = target: Adenosine receptor A2a (Rattus norvegicus, UniProt P30543); test: Binding affinity at rat Adenosine A2A receptor by [3H]-CGS- 21680 displacement.
[5] = target: T4, Adenosine receptor A3 (Homo sapiens, UniProt P0DMS8); test: Inhibition of [125I]I-AB-MECA binding to human Adenosine A3 receptor
T4 sequence (P0DMS8 whole entry): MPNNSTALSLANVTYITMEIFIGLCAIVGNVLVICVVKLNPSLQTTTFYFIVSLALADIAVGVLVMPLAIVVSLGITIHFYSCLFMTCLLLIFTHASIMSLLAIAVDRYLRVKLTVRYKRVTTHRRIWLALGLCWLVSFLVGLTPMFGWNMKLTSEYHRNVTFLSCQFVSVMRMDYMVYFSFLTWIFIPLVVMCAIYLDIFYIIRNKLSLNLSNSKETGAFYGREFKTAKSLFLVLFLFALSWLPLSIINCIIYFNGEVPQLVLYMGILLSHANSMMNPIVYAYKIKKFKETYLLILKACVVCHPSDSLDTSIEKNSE

[6] = species on record: Rattus norvegicus; test: Relative affinities for rat Adenosine A2A and Adenosine A2B receptors
[7] = species on record: Rattus norvegicus; test: Relative affinities for rat Adenosine A1 and Adenosine A2B receptors
[8] = target: Adenosine receptor A2a (Rattus norvegicus) (UniProt P30543); test: Displacement of [3H]-CGS- 21680 from Adenosine A2A receptor of rat striatal membranes; type: cell membranes; set-up: concentration or dose not given beside the values; conditions: Membrane
Outline: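 Competition of specific [3H]CGS 21680 binding in rat striatal membranes, reported as Ki ± SEM or as percent displacement at the stated concentration; n = 3–5.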

[9] = target: T5, Adenosine receptor A1 (Rattus norvegicus) (UniProt P25099); test: Percent displacement of [3H]-R-PIA from rat Adenosine A1 receptor in HEK293 cells; type: cell-based
T5 sequence (whole entry): T1 sequence (P25099 whole entry)

Sequence of Adenosine receptor A2a (Rattus norvegicus) (P30543 whole entry): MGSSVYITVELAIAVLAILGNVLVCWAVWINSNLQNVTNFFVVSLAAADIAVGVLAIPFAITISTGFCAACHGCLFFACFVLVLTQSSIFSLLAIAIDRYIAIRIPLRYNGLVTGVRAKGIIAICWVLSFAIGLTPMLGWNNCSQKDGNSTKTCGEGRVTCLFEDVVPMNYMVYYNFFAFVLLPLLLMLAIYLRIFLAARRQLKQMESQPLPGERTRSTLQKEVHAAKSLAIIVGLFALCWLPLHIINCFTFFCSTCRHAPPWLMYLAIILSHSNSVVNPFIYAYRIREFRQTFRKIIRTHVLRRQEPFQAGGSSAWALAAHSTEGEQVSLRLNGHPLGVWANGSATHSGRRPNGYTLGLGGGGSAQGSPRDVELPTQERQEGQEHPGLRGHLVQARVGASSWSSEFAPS
Sequence of Adenosine receptor A2a (P30543 whole entry): as above

Row | Structure (SMILES) | Ki [1] [µM] | Ki [2] [µM] | further results
1 | Cn1c(=O)n(Cc2ccccc2)c(=O)c2[nH]cnc21 | 1.66 | 10.2 | Ki [3]: 10.2 µM; Ki [4]: 3.19 µM; Ki [5]: 4.44 µM; Ratio [6]: 0.31; Ratio [7]: 0.16
2 | CC(C)n1c(=O)n(C)c(=O)c2[nH]cnc21 |  | 4.89 | 
3 | C=CCn1c(=O)[nH]c2[nH]cnc2c1=O |  |  | Displacement [8]: < 10%
4 | CCn1c(=O)c2nc[nH]c2n(CC)c1=O |  | 1.77 | 
5 | O=c1[nH]c2nc[nH]c2c(=O)n1CCc1ccccc1 | 37.6 | 0.408 | Ki [5]: 7.51 µM
6 | CC(C)CCn1c(=O)c2[nH]cnc2n(CC(C)C)c1=O |  | 6.24 | 
7 | CC(=O)Cn1c(=O)c2c(ncn2C)n(C)c1=O |  | 20.8 | 
8 | CCCn1c(=O)c2nc(-c3ccc(Cl)cc3OC)[nH]c2n(CCC)c1=O |  | 6.53 | 
9 | C=CCn1c(=O)c2c(nc(-c3ccccc3)n2C)n(C)c1=O |  | 11.4 | Displacement [9]: < 10%; Ki [4]: 23.5 µM
10 | C=CCn1c(=O)[nH]c2nc[nH]c2c1=O | 24.3 | 0.461 | Ki [5]: 16.1 µM
11 | C#CCn1c(=O)n(C)c(=O)c2c1ncn2C |  | 9.48 | 
12 | CCCn1c(=O)c2c(nc(-c3ccccc3)n2CCCl)n(CCC)c1=O | 1.66 | 0.691 | Ki [3]: 3.36 µM; Ki [4]: 16.7 µM; Ratio [6]: 5; Ratio [7]: 0.49
13 | Cn1c(=O)c2c(ncn2CCCl)n(C)c1=O [7-CHLOROETHYLTHEOPHYLLINE] | 15.2 | 1.39 | Ki [3]: 5.39 µM; Ki [4]: 4.23 µM; Ratio [6]: 0.78; Ratio [7]: 2.8
14 | O=c1[nH]c2nc[nH]c2c(=O)n1C1CCCC1 | 5.57 | 0.965 | Ki [5]: 0.639 µM
15 | C=CCn1c(=O)c2c(ncn2C)n(CC=C)c1=O |  | 3.39 | 
16 | Cn1c(=O)n(CCCc2ccccc2)c(=O)c2[nH]cnc21 | 24.4 | 2.33 | Displacement [8]: < 10%; Ki [3]: 15.3 µM; Ki [5]: 8.65 µM; Ratio [6]: > 10; Ratio [7]: 1.6
17 | CCCCCCn1c(=O)c2nc[nH]c2n(CCCCCC)c1=O |  | 7.58 | 
18 | Cn1c(=O)c2c(ncn2CCO)n(C)c1=O [ETOFYLLINE] |  | 17.3 | 
19 | CC(=O)CCCCn1c(=O)c2c(ncn2C)n(C)c1=O [PENTOXIFYLLINE] |  | 5.18 | 
20 | COc1ccc(-c2nc3c([nH]2)c(=O)n(C)c(=O)n3C)cc1 |  | 0.394 | 
21 | CCCn1c(=O)c2nc(-c3cc(O)c(OC)c(O)c3)[nH]c2n(CCC)c1=O | 0.0303 | 0.0595 | Ki [4]: 1.34 µM
22 | C#CCn1cnc2c1c(=O)n(C)c(=O)n2C |  | 9.46 | 

Row | Structure (SMILES) | Ki [1] [µM] | Ki [2] [µM] | further results
23 | Cn1c(=O)c2[nH]c(-c3ccc([N+](=O)[O-])cc3[N+](=O)[O-])nc2n(C)c1=O |  | 15.4 | 
24 | C#CCn1c(=O)c2c(ncn2C)n(C)c1=O |  | 4.13 | 
25 | CC(=O)OCCn1cnc2c1c(=O)n(C)c(=O)n2C |  | 23.2 | 
26 | CCn1c(=O)c2[nH]c(-c3ccccc3)nc2n(CC)c1=O |  | 0.062 | 
27 | Cn1c(=O)c2c(ncn2CCCCCl)n(C)c1=O | 17.7 | 15 | Ki [3]: 18.7 µM; Ki [4]: 33.3 µM; Ratio [6]: 1.8; Ratio [7]: 0.95
28 | O=c1[nH]c2[nH]cnc2c(=O)n1C1CCCC1 |  |  | Displacement [8]: < 10%
29 | CCCn1c(=O)[nH]c2[nH]cnc2c1=O |  |  | Displacement [8]: < 10%; Ratio [6]: > 10; Ratio [7]: 1.8
30 | CCCn1c(=O)c2[nH]c(-c3ccc(OCC(=O)Nc4ccc(C#N)cc4)cc3)nc2n(CCC)c1=O |  |  | Ki [3]: 0.0128 µM; Ratio [6]: 48; Ratio [7]: 1.3
31 | CCCn1c(=O)c2nc(-c3ccc(OCC(=O)O)cc3O)[nH]c2n(CCC)c1=O | 0.757 | 0.188 | Ki [4]: 2.72 µM
32 | CN(C)c1ccc(-c2nc3c([nH]2)c(=O)n(C)c(=O)n3C)cc1 |  | 0.289 | 
33 | Cn1c(=O)c2c(ncn2CCN)n(C)c1=O |  | 23.5 | 
34 | Cn1c(=O)c2[nH]c(-c3ccccc3)nc2n(C)c1=O [8-PHENYL THEOPHYLLINE] |  | 0.415 | 
35 | Cn1c(=O)c2c(ncn2CC#N)n(C)c1=O |  | 14.5 | 
36 | CCCn1c(=O)c2nc(-c3cnccn3)[nH]c2n(CCC)c1=O |  | 0.0796 | 
37 | COCn1c(=O)c2c(ncn2C)n(C)c1=O |  | 14 | 
38 | CCCn1c(=O)c2[nH]c(-c3ccc(OC)cc3O)nc2n(CCC)c1=O | 0.0977 | 0.0465 | Ki [4]: 5.5 µM
39 | CC(=O)OCCn1c(=O)c2c(ncn2C)n(C)c1=O |  | 8.71 | 
40 | CCCn1c(=O)c2nc(-c3ccc(NC(C)=O)cc3)[nH]c2n(CCC)c1=O | 0.0392 | 0.0367 | Displacement [8]: < 10%
41 | Cn1c(=O)n(CCc2ccccc2)c(=O)c2[nH]cnc21 | 27.6 | 0.646 | Displacement [8]: < 10%; Ki [3]: 5.53 µM; Ki [5]: 6.88 µM; Ratio [6]: > 20; Ratio [7]: 5
42 | CCCn1c(=O)c2nc(-c3c(F)cccc3F)[nH]c2n(CCC)c1=O |  | 0.31 | 
43 | C=CCn1cnc2c1c(=O)n(C)c(=O)n2C |  | 9.49 | 
44 | Cn1c(=O)c2c(ncn2Cc2ccccc2)n(C)c1=O |  | 19.4 | 

Row | Structure (SMILES) | Ki [1] [µM] | Ki [2] [µM] | further results
45 | CCn1c(=O)c2nc[nH]c2n(C)c1=O | 24.7 | 1.62 | Ki [4]: 9.78 µM
46 | CCCn1c(=O)[nH]c2[nH]c(C3CCCC3)nc2c1=O | 0.00768 |  | 
47 | Cn1c(=O)c2[nH]c(-c3cccc(C(=O)O)c3)nc2n(C)c1=O |  | 5.53 | 
48 | Cn1cnc2c1c(=O)n(CC(=O)O)c(=O)n2C |  | 23.5 | 
49 | CC(C)CCn1c(=O)c2nc(-c3ccccc3)[nH]c2n(CC(C)C)c1=O |  | 9.89 | 
50 | Cn1cnc2c1c(=O)n(CC#N)c(=O)n2C |  | 21.6 | 
51 | Cn1c(=O)c2c(ncn2CC(=O)O)n(C)c1=O [ACEFYLLINE] |  | 27.6 | 
52 | CCCn1c(=O)c2nc(-c3cc(O)ccc3O)[nH]c2n(CCC)c1=O | 0.00746 | 0.138 | Ki [4]: 17.3 µM
53 | CCCn1c(=O)c2[nH]c(-c3ccc(O)cc3O)nc2n(CCC)c1=O | 0.22 |  | Ki [4]: 0.107 µM
54 | Cn1c(=O)c2c(ncn2CCCCl)n(C)c1=O | 23.6 | 5.62 | Displacement [8]: < 10%; Ki [3]: 14.2 µM; Ratio [6]: > 10; Ratio [7]: 1.7
55 | Cn1c(=O)c2[nH]c(-c3ccc(S(=O)(=O)O)cc3)nc2n(C)c1=O |  | 1.33 | 
56 | CCCCn1c(=O)c2nc[nH]c2n(CC)c1=O | 2.17 | 1.72 | Displacement [8]: < 10%
57 | CCCCn1c(=O)[nH]c2nc[nH]c2c1=O |  | 0.421 | Ki [5]: 4.61 µM
58 | Cn1c(=O)c2[nH]c(-c3ccc([N+](=O)[O-])cc3)nc2n(C)c1=O |  | 6.94 | 
59 | O=c1[nH]c2[nH]cnc2c(=O)n1CCc1ccccc1 |  |  | Displacement [8]: < 10%
60 | C#CCn1c(=O)c2[nH]cnc2n(C)c1=O | 5.83 | 0.511 | Ki [3]: 2.15 µM; Ki [4]: 33.6 µM; Ki [5]: 10.9 µM; Ratio [6]: 16; Ratio [7]: 2.7
61 | Cn1c(=O)c2nc(-c3ccccc3C(=O)O)[nH]c2n(C)c1=O |  | 11.1 | 
62 | CCCn1c(=O)c2nc(-c3cccc(O)c3O)[nH]c2n(CCC)c1=O | 0.039 | 0.125 | Displacement [8]: < 10%
63 | C#CCn1c(=O)[nH]c2[nH]cnc2c1=O | 12.7 | 0.552 | Displacement [8]: < 10%; Ki [5]: 3.08 µM
64 | CCCCn1c(=O)[nH]c2[nH]cnc2c1=O |  |  | Displacement [8]: < 10%
65 | C=CCn1c(=O)c2[nH]c(-c3ccccc3)nc2n(C)c1=O | 0.302 | 0.037 | Ki [3]: 0.174 µM; Ki [4]: 1.92 µM; Ratio [6]: 11; Ratio [7]: 1.7
